The test system of experiment [1] is Plasmodium falciparum. As to the kind of experiment: Antimalarial activity against multidrug-resistant Plasmodium falciparum K1 assessed as inhibition of [3H]-hypoxanthine incorporation. The settings on record: for pIC50: Plasmodium falciparum, K1, read-out: IC50. Format: functional, organism-based. In a few lines: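 In vitro culture of the K1 multidrug-resistant P. falciparum strain followed the Trager–Jensen method. Activity was scored by the Desjardins microculture radioisotope technique, reading [3H]-hypoxanthine uptake by the parasites. IC50 was taken as the concentration giving 50% reduction in parasite growth. Dihydroartemisinin served as the reference standard.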

The subject of experiment [2] is KB. As to the kind of experiment: Cytotoxicity against human KB cells by SRB assay. Format: functional, cell-based. For orientation: In SRB staining, fixed cells bind dye roughly in proportion to their protein.
For experiment [3], the system named is NCI-H187. In words: Cytotoxicity against human NCI-H187 cells by SRB assay. The settings on record: for pIC50: Homo sapiens, NCI-H187, read-out: IC50; for IC50: nci-h187. Format: functional, cell-based.
For experiment [4], the system named is MCF7. As to the kind of experiment: Cytotoxicity against human MCF7 cells by SRB assay. Format: functional, cell-based. The note with it: for pIC50: Homo sapiens, MCF7, read-out: IC50; for IC50: mcf7.

SMILES strings stand for the structures. pIC50: −log10 of the molar value.

In general, pIC50 refers to −log10 of the IC50, conventionally taken in molar units. In the case of `C[C@H]1[C@@H](O)O[C@@H]2O[C@@]3(C)CC[C@H]4[C@H](C)CC[C@@H]1[C@@]24OO3` [ARTENIMOL], the negative logarithm of the IC50 (pIC50) in experiment [1] was 8.40.
`COc1cccc2c1C(=O)c1c(O)c3c(c(O)c1C2=O)C[C@@](O)(C(=O)CO)C[C@@H]3O[C@H]1C[C@H](N)[C@H](O)[C@H](C)O1` [DOXORUBICIN]: the pIC50 in experiment [2] was 6.48; in experiment [3], 6.96; in experiment [4], 5.64.
For the compound `Cc1c2ccncc2c(C)c2c1[nH]c1ccccc12` [ELLIPTECINE], the values for the negative logarithm of the IC50 (pIC50) in experiment [2] and in experiment [3] were 5.90 and 5.74, respectively.
In the case of `CCC(C)CC(C)/C=C(C)/C=C/C(=O)[C@H]1C(=O)O[C@@]2(C)C(=O)C=C3C=C([C@H]4C(=O)C=CC[C@@H]4C)OC=C3[C@@H]12` (some centres not stated) [LONGIROSTRERONE C], the figures for the pIC50 in experiment [1] and in experiment [2] were 6.21 and 6.64, respectively. Moreover, the IC50 entry in experiment [3] and in experiment [4] was “Not Active” throughout.
`CCC(C)CC(C)/C=C(C)/C=C/C(=O)C1=C2C3=COC([C@H]4C(=O)C[C@H](O)C[C@@H]4C)=CC3=CC(=O)[C@@]2(C)OC1=O` (some centres not stated) [LONGIROSTRERONE D]: the IC50 entry in experiment [1] was “Not Active”. The figures for the negative logarithm of the IC50 (pIC50) in experiment [2], in experiment [3] and in experiment [4] were 5.20, 4.74 and 4.42, respectively.
Take `CCC(C)CC(C)/C=C(C)/C=C/C(=O)[C@H]1C(=O)O[C@@]2(C)C(=O)C=C3C=C([C@H]4C(=O)C[C@H](O)C[C@@H]4C)OC=C3[C@@H]12` (some centres not stated) [LONGIROSTRERONEA]: the pIC50 is 6.20 in experiment [1], 5.98 in experiment [2], 5.51 in experiment [3] and 6.62 in experiment [4].
Consider `CCC(C)CC(C)/C=C(C)/C=C/C(=O)C[C@H]1C2=COC([C@H]3C(=O)C[C@H](O)C[C@@H]3C)=CC2=CC(=O)[C@]1(C)O` (some centres not stated) [LONGIROSTRERONEB], for which the negative logarithm of the IC50 (pIC50) was 5.43 in experiment [1] and 5.82 in experiment [2]. Moreover, the IC50 result in experiment [3] and in experiment [4] was “Not Active” in each case.

The record behind these values is ChEMBL document CHEMBL1938234, “Cytotoxic and antimalarial azaphilones from Chaetomium longirostre” (J Nat Prod, 2011).
